Reference: publication PMC6408981 (Neuropharmacology, 2018)

Experiments:
PPAR-α = biological target: T1, PPAR-α (Mus musculus, UniProt P23204); assay: PPAR-α luciferase assay in COS-7 cells; type: cell-based; conditions: 18 h
T1 sequence (P23204 1-468): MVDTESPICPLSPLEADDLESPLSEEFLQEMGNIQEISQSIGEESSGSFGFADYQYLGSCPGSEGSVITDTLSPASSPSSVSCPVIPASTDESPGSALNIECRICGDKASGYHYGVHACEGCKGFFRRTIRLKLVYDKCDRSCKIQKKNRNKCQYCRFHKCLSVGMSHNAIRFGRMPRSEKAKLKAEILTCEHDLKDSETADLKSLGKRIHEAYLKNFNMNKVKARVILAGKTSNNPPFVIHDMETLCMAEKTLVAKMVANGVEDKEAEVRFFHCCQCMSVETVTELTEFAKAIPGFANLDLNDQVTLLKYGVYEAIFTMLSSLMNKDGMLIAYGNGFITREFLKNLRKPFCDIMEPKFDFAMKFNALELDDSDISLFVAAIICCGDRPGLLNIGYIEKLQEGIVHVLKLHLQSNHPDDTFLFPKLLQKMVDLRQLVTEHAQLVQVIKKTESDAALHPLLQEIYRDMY
Method in brief: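 COS-7 cells in DMEM with 10% FBS were transfected by lipofection with mouse PPAR-α (25 ng), PPRE×3-TK-luciferase (300 ng), β-galactosidase control (100 ng) and empty pcDNA3 (75 ng) per well. Next day the medium was replaced with compound-containing medium for 18 h. Firefly luciferase chemiluminescence was normalised to β-galactosidase activity and compared by Welch-corrected t-test.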

ICR mice [1] = conditions: ref Ignatowska-Jankowska et al., 2015; cited from earlier work
ICR mice [2] = assay: Cumulative CP55,940 dose-response study; type: in vivo, mouse
Method in brief: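 Male ICR mice (6–8 weeks, 27–32 g) received test compound (60 mg/kg i.p.) or vehicle 10 min before the first CP55,940 dose. Further doses followed every 40 min. Bar-test catalepsy, tail-flick and rectal temperature were measured at baseline and 30 min after each dose. Analysis was two-way ANOVA with Sidak post-hoc.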

ICR mice [3] = assay: Nicotine conditioned place preference; type: in vivo, mouse
Method in brief: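 Male ICR mice underwent unbiased three-chamber CPP. Day 1: 5-min middle-chamber habituation, then 15 min free access as baseline. Days 2–4: two 20-min conditioning sessions daily, 4 h apart. Controls got saline in both large chambers, with i.p. pretreatment 15 min before. Day 5: 15-min drug-free test. Score = test minus baseline time on the paired side.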

dependent smokers = conditions: ref Perkins et al., 2016; cited from earlier work
mice = conditions: ref Jackson et al., 2017; cited from earlier work
smokers = conditions: clinical trials; ref Robinson et al., 2017; cited from earlier work
[4] = biological target: human recombinant CB1 receptor (Homo sapiens, UniProt P21554); assay: Cannabinoid receptor binding, [3H]-CP-55,940 displacement, CB1
Method in brief: (§1)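 Membranes from HEK-293 cells stably expressing the human receptor (CB1 Bmax 2.5, CB2 Bmax 4.7 pmol/mg protein) were incubated with test compound and [3H]-CP-55,940 for 90 min at 30 °C. […] Nonspecific binding was defined with 10 μM WIN 55212-2. Ki came from IC50 via Cheng-Prusoff; at least 3 experiments, mean ± SEM.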

[5] = biological target: human recombinant CB2 receptor (Homo sapiens, UniProt P34972); assay: Cannabinoid receptor binding, [3H]-CP-55,940 displacement, CB2
Method in brief: as §1

[6] = biological target: T2, fatty acid amide hydrolase (Rattus norvegicus, UniProt P97612); assay: AEA hydrolysis by rat brain membranes; type: biochemical
T2 sequence (P97612 1-579): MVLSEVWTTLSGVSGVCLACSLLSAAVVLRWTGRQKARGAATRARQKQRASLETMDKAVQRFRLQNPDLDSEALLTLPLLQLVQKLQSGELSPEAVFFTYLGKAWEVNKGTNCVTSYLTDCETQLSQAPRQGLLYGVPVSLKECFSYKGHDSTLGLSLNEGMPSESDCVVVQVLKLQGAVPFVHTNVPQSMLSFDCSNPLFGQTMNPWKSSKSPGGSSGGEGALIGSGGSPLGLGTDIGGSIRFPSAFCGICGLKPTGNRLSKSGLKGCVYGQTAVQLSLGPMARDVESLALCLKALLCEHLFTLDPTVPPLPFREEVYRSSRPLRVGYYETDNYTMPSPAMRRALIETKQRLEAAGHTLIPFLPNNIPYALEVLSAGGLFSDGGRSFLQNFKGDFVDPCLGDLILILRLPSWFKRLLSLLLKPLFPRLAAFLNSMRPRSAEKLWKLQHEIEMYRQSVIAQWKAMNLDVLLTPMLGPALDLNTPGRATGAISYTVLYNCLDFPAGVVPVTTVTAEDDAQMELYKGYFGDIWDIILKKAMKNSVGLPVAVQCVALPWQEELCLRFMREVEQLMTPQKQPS

ICR mice [7] = assay: Tetrad behavioral assessment; type: in vivo, mouse; conditions: for Distance traveled / Speed / Time immobile: 10 min recording starting 5 min after injection; for Δ rectal temperature / Catalepsy / Antinociception: 30 min after injection; for Catalepsy: bar test; for Antinociception: tail withdrawal
Method in brief: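 Mice were acclimated at least 1 h, then baseline tail-withdrawal latency and body temperature were taken. Test compound or vehicle was given i.p.; 30 min later came bar-test catalepsy (immobility over 60 s), tail withdrawal (%MPE with 10 cutoff) and Δ temperature. Locomotor: 5 min post-dose, distance (cm) and immobile time (s) were video-tracked for 10 min. Analysis: one-way ANOVA, Dunnett.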

[8] = OlGly levels in plasma and brain regions after i.p. injection; type: in vivo, mouse
Method in brief: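 ICR mice received test compound (60 mg/kg i.p.) or vehicle. After 15 min, plasma, insular cortex, hippocampus and hypothalamus were collected. Samples were extracted with chloroform/methanol/50 mM Tris-HCl pH 7.5 (2:1:1) containing deuterated internal standards. Quantification was by isotope-dilution LC-MS (C18 column, isocratic methanol/water/acetic acid, positive ESI).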

nicotine-dependent mice = assay: Mecamylamine-precipitated nicotine withdrawal; type: in vivo, mouse
Method in brief: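 Male ICR mice (6–8 weeks, 27–32 g) had s.c. minipumps implanted under isoflurane, delivering nicotine 24 mg/kg/day or saline for 14 days. On day 15 they got the test compound i.p. (10, 30 or 60 mg/kg) or vehicle, then mecamylamine 2 mg/kg s.c. at 15 min. From 25 min, blinded scoring: 5 min elevated plus maze (open/closed-arm time, arm crosses), then 20 min somatic signs; n = 7–8/group.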

ICR mice [9] = assay: Morphine conditioned place preference; type: in vivo, mouse; conditions: OlGly i.p. pretreatment, morphine 10 mg/kg s.c. (methods)
Method in brief: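 Unbiased three-chamber CPP in male ICR mice. Day 1 baseline: 15 min free access after 5-min habituation. Days 2–4: twice-daily conditioning, 4 h apart and counterbalanced. Test compound or vehicle was given i.p. 15 min before morphine (10 mg/kg s.c.); 30-min sessions began 15 min after morphine. Day 5: 15-min drug-free test. Score = test minus baseline time in the morphine-paired side.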

rats = conditions: ref Chaturvedi et al., 2006; cited from earlier work
[10] = 60 mg/kg i.p., 15 min after injection, ICR mice

human recombinant CB1 receptor, sequence (P21554 whole entry): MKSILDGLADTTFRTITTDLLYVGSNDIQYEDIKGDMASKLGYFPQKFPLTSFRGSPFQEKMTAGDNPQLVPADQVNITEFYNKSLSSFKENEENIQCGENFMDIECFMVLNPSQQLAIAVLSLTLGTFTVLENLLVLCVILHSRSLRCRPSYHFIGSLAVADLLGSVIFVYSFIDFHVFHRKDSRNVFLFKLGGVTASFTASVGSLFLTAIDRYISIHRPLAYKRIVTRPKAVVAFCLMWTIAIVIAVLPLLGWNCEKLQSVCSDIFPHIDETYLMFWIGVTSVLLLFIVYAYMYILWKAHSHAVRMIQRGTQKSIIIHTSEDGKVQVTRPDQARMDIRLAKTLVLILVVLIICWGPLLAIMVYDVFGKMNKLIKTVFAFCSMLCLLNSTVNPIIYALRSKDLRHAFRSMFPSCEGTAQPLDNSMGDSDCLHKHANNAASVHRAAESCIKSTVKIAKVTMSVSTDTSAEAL
human recombinant CB2 receptor, sequence (P34972 whole entry): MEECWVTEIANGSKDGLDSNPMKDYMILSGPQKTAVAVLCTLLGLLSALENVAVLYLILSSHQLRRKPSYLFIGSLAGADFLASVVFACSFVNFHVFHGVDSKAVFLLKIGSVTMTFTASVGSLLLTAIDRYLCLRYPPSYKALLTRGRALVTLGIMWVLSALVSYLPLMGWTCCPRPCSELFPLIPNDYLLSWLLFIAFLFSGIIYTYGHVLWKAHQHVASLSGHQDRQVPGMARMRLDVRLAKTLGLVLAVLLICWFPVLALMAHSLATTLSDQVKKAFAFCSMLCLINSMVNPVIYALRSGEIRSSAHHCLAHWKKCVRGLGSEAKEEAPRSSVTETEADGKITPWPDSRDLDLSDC

Molecule: CC(C)(Sc1ccc(CCN(CCCCC2CCCCC2)C(=O)NC2CCCCC2)cc1)C(=O)O [GW7647, reference compound]
- Luciferase activity compared to DMSO (PPAR-α; GW7647 10 mM as printed in Fig. 6): significantly increased luciferase activity

Molecule: Cc1ccc2c(C(C[N+](=O)[O-])c3cccs3)c(-c3ccccc3)[nH]c2c1 (stereo not shown) [ZCZ011]
- Shift of the CP55,940 dose-response curve (antinociceptive, cataleptic, hypothermic effects) (ICR mice [1]): elicited a leftward shift

Molecule: (−)-cis-3-[2-hydroxy-4-(1,1-dimethylheptyl)phenyl]-trans-4-(3-hydroxypropyl)-cyclohexanol [CP55,940, reference compound]
- Catalepsy, antinociception and hypothermia (ICR mice [2]; cumulative 0, 0.3, 1 and 3 mg/kg i.p., vehicle-pretreated mice): dose-dependently induced

Molecule: CCC(=O)NC[C@H](Cc1ccc(OCCc2nc(-c3ccccc3)oc2C)cc1)N/C(C)=C\C(=O)c1ccc(C(F)(F)F)cc1 [GW6471, N-((2S)-2-(((1Z)-1-methyl-3-oxo-3-(4-(trifluoromethyl)phenyl)prop-1-enyl)amino)-3-(4-(2-(5-methyl2phenyl-1,3-oxazol-4-yl)ethoxy)phenyl)propyl)propanamide, reference compound]
- Effect on OlGly blockade of nicotine CPP (ICR mice [3]; GW6471 2 mg/kg i.p. 30 min before OlGly, mice): fully prevented OlGly blockade of nicotine CPP

Molecule: CC(C)OC(=O)C(C)(C)Oc1ccc(C(=O)c2ccc(Cl)cc2)cc1 [fenofibrate]
- Ability to stop smoking during a brief practice quit period (dependent smokers): did not facilitate the ability to stop smoking
- Reversal of nicotine withdrawal (mice): failed to reverse nicotine withdrawal

Molecule: Cc1c(C(=O)NN2CCCCC2)nn(-c2ccc(Cl)cc2Cl)c1-c1ccc(Cl)cc1 [rimonabant]
- Smoking abstinence compared with placebo (smokers): effectively improved smoking abstinence

Molecule: CCCCCCCC/C=C\CCCCCCCC(=O)NCC(=O)O [OlGly, N-oleoyl-glycine]
- IC50 [4]: 45.5 ± 5.1 µM
- Ki [4]: 27.8 ± 3.1 µM
- CB1 displacement produced by maximum dose tested (50 μM) ([4]; 50 μM): 55.9 ± 7.3%
- IC50 [5]: > 50 µM
- Ki [5]: > 50 µM
- CB2 displacement produced by maximum dose tested (50 μM) ([5]; 50 μM): 15.5 ± 6.40%
- IC50 [6]: 8.65 µM
- inhibition at 50 µM ([6]; read-out: FAAH inhibition produced by maximum dose tested (50 μM)): 89.4%
- Distance traveled (ICR mice [7]; 10 mg/kg i.p.): 24.3 ±1.2 cm
- Speed (ICR mice [7]; 10 mg/kg i.p.): 8.1 ± 0.4 cm/s
- Time immobile (ICR mice [7]; 10 mg/kg i.p.): 8.6 ± 1.6 s
- Δ rectal temperature (ICR mice [7]; 10 mg/kg i.p.): −0.90 ± 0.19 °C
- Catalepsy (ICR mice [7]; 10 mg/kg i.p.): 0.0 s
- Antinociception (ICR mice [7]; 10 mg/kg i.p.): 12.0± 6.6 %MPE
- Distance traveled (ICR mice [7]; 30 mg/kg i.p.): 21.5±1.7 cm
- Speed (ICR mice [7]; 30 mg/kg i.p.): 7.2 ± 0.6 cm/s
- Time immobile (ICR mice [7]; 30 mg/kg i.p.): 11.8 ± 6.2 s
- Δ rectal temperature (ICR mice [7]; 30 mg/kg i.p.): −1.13 ± 0.26 °C
- Catalepsy (ICR mice [7]; 30 mg/kg i.p.): 0.0 s
- Antinociception (ICR mice [7]; 30 mg/kg i.p.): 6.0 ± 4.5 %MPE
- Distance traveled (ICR mice [7]; 100 mg/kg i.p.): 18.6±1.5 cm
- Speed (ICR mice [7]; 100 mg/kg i.p.): 6.21 ± 0.5 cm/s
- Time immobile (ICR mice [7]; 100 mg/kg i.p.): 17.4 ± 7.3 s
- Δ rectal temperature (ICR mice [7]; 100 mg/kg i.p.): −0.22 ± 0.5431 °C
- Catalepsy (ICR mice [7]; 100 mg/kg i.p.): 0.0 s
- Antinociception (ICR mice [7]; 100 mg/kg i.p.): 25.9±11.0 %MPE
- OlGly levels in hippocampus [8, 10]: 186.0 ± 60.05 pmol/g
- OlGly levels in hypothalamus [8, 10]: 245.6 ± 108.1 pmol/g
- OlGly levels in insula [8, 10]: 168.0 ± 60.28 pmol/g
- concentration at 15 min ([8]; ICR, mouse, plasma, intraperitoneal, 60 mg/kg): 2000 ± 627 nM
- Number of mecamylamine-precipitated somatic withdrawal signs (nicotine-dependent mice; 60 mg/kg i.p., nicotine-dependent mice): attenuated the number of mecamylamine-precipitated somatic withdrawal signs
- Overt behavioral alterations in control mice (nicotine-dependent mice; control mice continuously infused with saline): did not elicit overt behavioral alterations
- Development of nicotine-induced CPP (ICR mice [3]; i.p. 15 min before nicotine 0.5 mg/kg s.c. on conditioning days, mice): dose-dependently prevented the development of nicotine-induced CPP
- Place preference in saline-treated mice (ICR mice [3]; saline-treated mice): did not affect place preference
- Morphine CPP (ICR mice [9]): did not carry over to morphine CPP
- Shift of the CP55,940 dose-response relationship in the tetrad assay (ICR mice [2]; OlGly 60 mg/kg i.p. 10 min before first CP55,940 dose, mice): did not alter the dose-response relationship
- Luciferase activity compared to DMSO (PPAR-α; OlGly 10 mM, 50 μM and 100 mM as printed in Fig. 6): significantly increased luciferase activity
- Locomotor activity (rats): decreases locomotor activity
- Reduction of body temperature (rats): 1.5–2.0 °C
